Screening data from PubChem BioAssay.
EBNA-1 inhibitor: blocks EBNA-1 binding to DNA. EBNA-1 DNA binding, fluorescence polarization. inhibition, % at 14.8 µM. 300,000 compounds, 0.34% hits. AID 1950; in the data active = inhibition above about 28%
NS3 helicase inh: HCV NS3 helicase inhibition. NS3 helicase DNA unwinding, Cy5 molecular beacon fluorescence. inhibition, % at 10.9 µM. 290,000 compounds, 0.56% hits;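 active = inhibition above the mean of all tested compounds plus 3 SD, set per campaign, cut at about 35% in these data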;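 also: 0% = DMSO wells and 100% = thioflavine S control wells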
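Assay system – hepatitis C virus NS3 helicase domain fragment enzyme · Buffer or medium – MOPS pH 6.5, MgCl2, DTT, Tween20, BSA · Reagent – Cy5/quencher beacon DNA duplex and ATP to start · Compound – single 10.9 µM dose · Timing – 1 h at 25 °C · Technique – Cy5 beacon fluorescence read at start and 1 h · Measure – % inhibition of unwinding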
ZTA counter: counter-screen for EBNA-1 inhibitors: inhibitors of Epstein-Barr virus ZTA | P03206 | ZTA-DNA binding, fluorescence polarization | inhibition, % at 11 µM | 320,000 compounds, 0.15% hits | AID 2234; in the data active = inhibition above about 33%
Target sequence (P03206 whole entry, looked up): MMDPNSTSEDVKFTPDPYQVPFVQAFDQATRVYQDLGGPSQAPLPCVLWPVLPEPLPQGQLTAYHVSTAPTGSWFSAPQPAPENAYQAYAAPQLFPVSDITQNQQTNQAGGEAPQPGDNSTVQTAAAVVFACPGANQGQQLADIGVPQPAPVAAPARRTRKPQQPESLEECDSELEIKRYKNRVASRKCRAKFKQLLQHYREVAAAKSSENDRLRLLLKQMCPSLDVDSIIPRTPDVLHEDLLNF
core dimer inh: HCV core protein dimerization inhibition; TR-FRET GST/Flag-core106 dimerization, 1536-well; inhibition, % at 5 µM; 300,000 compounds, 0.33% hits;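 active = inhibition above the mean of all tested compounds plus 3 SD, set per screening campaign, cut at about 45% in these data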
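Test system: GST/Flag-tagged HCV core106 proteins; Medium: KF-containing HEPES buffer, pH 7.45, DTT, CHAPS, BSA; Times: compound-protein-antibody incubation 4 h at 22.5 °C; Detection: TR-FRET 671 and 617 nm emission; Benchmarks: wells lacking GST-core106 and wells with excess unlabelled core106.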
NS3 helicase cf: HCV NS3 helicase inhibition, confirmation assay | shares compounds with NS3 helicase inh | 1,600 compounds, 31% hits | NS3 helicase DNA unwinding, Cy5 molecular beacon fluorescence | inhibition, % at 10.9 µM;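 active = inhibition above the mean of all tested compounds plus 3 SD, cutoff set per campaign, cut at about 36% in these data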
DNA FID counter: counter-screen for HCV NS3 helicase inhibitors: DNA intercalator displacement; shares compounds with NS3 helicase inh; DNA fluorescent intercalator displacement, fluorescence; inhibition, % at 7.9 µM; 1,600 compounds, 4% hits; AID 1945; in the data active = inhibition above about 37%;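 also: 0% = vehicle and 100% = reference compound; higher means more displacement of ethidium bromide from the DNA hairpin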
Numbers without * were called inactive; . = no result given; + = active, no number. Rows were chosen to be rich in hits. Some 1.2% of all compounds tested hit in one or more screens of this group.

SMILES	EBNA-1 inhibitor	NS3 helicase inh	ZTA counter	core dimer inh	NS3 helicase cf	DNA FID counter
Cc1c(C(=O)c2ccc(Cl)cc2[N+](=O)[O-])c2ccccn2c1CCC#N	-11.3	-11.2	-16.8	-6.8	.	.
Cc1ccc(N(CC(=O)Nc2ccc(-c3nc4ccc(C)cc4s3)cc2)S(C)(=O)=O)cc1	-0.2	9.7	26.9	4.4	.	.
Cn1ncc(Br)c1C(=O)NC1CCCCCC1	.	2.4	.	.	.	.
C=CCn1c(SCC(C)=O)nc2scc(-c3ccco3)c2c1=O	2.7	39.0*	5.9	31.5	-0.9	3.8
Fc1cccc(Cl)c1C1Nc2cccc3cccc(c23)N1	-10.1	45.4*	-13.9	9.2	-19.8	31.2
CC(=O)N1CCC(O)(c2ccc3c(c2)OCO3)CC1	1.4	2.8	-4.6	7.6	.	.
Fc1ccc(NC(=S)Nc2cccc3ccccc23)cc1	0.4	2.9	7.3	8.6	.	.
COc1ccc(-c2ccc(-c3nc4c(c(=O)[nH]c(=O)n4Cc4ccccc4)n3C)o2)c([N+](=O)[O-])c1	10.9	18.0	18.6	32.8	.	.
COc1ccccc1-c1cc(C(=O)N2CCc3ccccc3C2)c2ccccc2n1	-10.5	37.4*	1.4	23.9	-16.9	-40.5
Cc1onc(-c2c(Cl)cccc2Cl)c1-c1nc2cc(Cl)ccc2c(=O)o1	.	20.9	.	.	.	.
O=C(CCc1nc2ccccc2c(=O)[nH]1)NCC(=O)Nc1ccc(F)c(F)c1	-5.2	.	2.0	0.7	.	.
O=C(Cn1cnc2ccccc2c1=O)NCCC(=O)N1CCN(Cc2ccccc2)CC1	7.3	38.3*	6.2	-0.3	-18.9	-5.1
O=C(COC(=O)c1ccccc1SCC(=O)N1CCCC1)Nc1ccccc1	-11.4	38.0*	-4.2	-22.2	-10.8	-17.2
COc1ccc(/C=N/NC(=O)c2cccc(NC(=O)c3ccccc3Cl)c2)cc1OC	-8.0	8.6	-20.6	1.0	.	.
O=C1OC(c2ccc(Br)cc2)=N/C1=C\c1ccco1	-6.5	46.8*	0.6	-1.7	-5.6	15.8
CC(C)n1nc(C(=O)Nc2ccc3c(c2)OCO3)c2ccccc2c1=O	.	.	10.7	.	.	.
CC(CC(=O)O)CC(=O)Nc1cc(C(F)(F)F)cc(C(F)(F)F)c1 (stereo not drawn)	0.9	45.1*	-0.1	-1.1	5.1	5.0
O=c1/c(=C/c2ccccn2)sc2nc3ccccc3n12	-4.5	5.8	12.2	22.7	.	.
CCOC(=O)[C@H]1[C@H]2COc3ccc(OC)cc3[C@@H]2N2C(=O)c3ccc(Cl)cc3NC(=O)[C@@]12C	13.4	.	-1.1	13.7	.	.
COc1cc(NC(=O)CSc2ccc(-c3ccco3)nn2)cc(OC)c1	10.2	36.0*	-8.5	34.5	-11.9	-0.3
O=[N+]([O-])c1c(Nc2ccccc2O)ccc2nonc12	-1.8	13.6	-11.3	-7.0	.	.
COc1ccccc1Nc1cc(C(=O)N2CCc3ccccc3C2)c2ccccc2n1	8.1	-5.4	-2.1	8.9	.	.
COc1ccc(/C=N/NC(=O)c2cccc(NC(=O)c3ccccc3Cl)c2)cc1	-6.8	61.0*	-18.0	-13.2	8.0	-35.7
C=CCN1C(=O)/C(=c2\sc3nc(=O)c(Cc4ccc(OC)c(OC)c4)nn3c2=O)c2ccccc21	-2.5	45.9*	-6.7	3.6	-2.0	-3.7
COc1ccc(/C=C/c2nc3ccccc3c(=O)n2-c2cccc(C(=O)O)c2)cc1	-3.4	41.4*	-19.1	-5.4	5.9	-39.1
SMILES	EBNA-1 inhibitor	NS3 helicase inh	ZTA counter	core dimer inh	NS3 helicase cf	DNA FID counter
C#CCOc1ccc(/C=C2/C(=O)N(c3cccc(C(=O)O)c3)N=C2C)cc1OC	-0.8	39.8*	-0.1	6.9	8.1	11.9
CC(=O)Oc1cc2cccc(OC(C)=O)c(=O)c2c(OC(C)=O)c1OC(C)=O	-4.5	53.2*	-7.5	-16.2	-7.2	7.7
O=C1CSC(=S)N1/N=C/c1ccc2c(c1)OCCO2	-2.2	21.1	-8.1	2.4	.	.
N#Cc1c(C(F)(F)F)cc(-c2ccco2)nc1SCc1ccccn1	4.3	19.3	-7.7	5.3	.	.
COc1ccc(Sc2ccc(/C=C3\C(=O)NN(c4ccccc4)C3=O)o2)cc1	-8.3	47.4*	6.6	24.3	60.0*	17.4
O=C(O)CSc1nnc(-c2ccc(Cl)cc2Cl)n1-c1ccc(Br)cc1	-0.3	21.8	-11.8	-6.2	.	.
CCOC(=O)c1c(N)sc(=S)c2c1CCC2	-2.7	57.6*	-7.1	45.2	28.2	3.6
CCCN(CC#CC(O)(c1ccccc1)c1cccnc1)CCC (stereo not drawn)	6.1	44.6*	10.2	-2.6	-9.9	4.3
C=CCN1C(=O)/C(=c2\sc3nc(=O)c(Cc4ccccc4)nn3c2=O)c2ccccc21	8.9	15.9	-8.7	7.5	.	.
CC1=NN(c2ccccc2)C(=O)C1N=Nc1ccc(C)cc1 (stereo not drawn)	3.2	-2.5	1.8	-1.7	.	.
C/C(CCC(=O)O)=N/Nc1ccc([N+](=O)[O-])cc1[N+](=O)[O-]	-6.8	-6.2	7.3	-7.5	.	.
Cc1c(C(=O)O)cccc1-c1ccc(/C=C2/NC(=O)N(c3ccccc3)C2=O)o1	4.8	11.1	-15.2	-5.3	.	.
O=C(Nc1ccccc1C(=O)NC(Cc1c[nH]c2ccccc12)C(=O)O)c1ccccc1 (stereo not drawn)	-0.7	39.7*	-15.4	-0.5	42.3*	-36.0
Cc1ccc(/C=N/NC(=O)c2nnn(-c3nonc3N)c2C(C)C)s1	12.4	10.8	8.8	1.6	.	.
CCn1nccc1C(=O)Nc1ccc(C(=O)OC(C)C)cc1	1.5	-0.7	7.8	-3.3	.	.
CCCOC(=O)/C(=C\C=C\c1ccco1)NC(=O)c1ccccc1	2.2	40.3*	12.5	28.5	-5.5	-13.6
O=C(/C=C\c1ccc(-c2ccccc2)o1)c1ccccc1	-4.5	40.1*	1.0	22.0	16.8	52.9*
Cc1ccc(C(=O)Nc2ccc3c(c2)OCO3)cc1	3.7	37.8*	-3.1	16.8	-17.8	1.4
Cc1nc(-c2ccc3c(c2)CCC(=O)N3)cs1	-8.1	1.2	-15.8	-2.4	.	.
O=[N+]([O-])c1ccc(N2N=C(c3ccco3)CC2c2ccccc2)cc1 (stereo not drawn)	-14.5	38.2*	10.7	87.4*	17.6	26.2
CCC(C(=O)OCC(=O)Nc1c(Cl)cccc1Cl)c1ccccc1 (stereo not drawn)	3.2	-2.1	0.0	0.6	.	.
COc1ccc(N2CC(C(=O)Nc3cccc(OC(C)C)c3)CC2=O)cc1 (stereo not drawn)	1.8	-2.1	2.5	2.4	.	.
COC1=C/C(=C/c2c(N)n3nc(-c4ccc(C)cc4)sc3nc2=O)C=CC1=O	.	44.2*	.	.	25.3	-14.8
Cc1ccc(CSCC2Nc3ccc(C(=O)N4CCN(c5cccc(C)c5)C(C)C4)cc3NC2=O)cc1 (stereo not drawn)	0.3	38.0*	10.3	70.8*	-8.5	-36.2
O=C1NN(c2ccccc2)C(=O)/C1=C\c1ccccc1	.	49.5*	.	.	-28.3	13.2
